Laboratory results reported in ChEMBL document CHEMBL3352791, “Thioaryl naphthylmethanone oxime ether analogs as novel anticancer agents” (J Med Chem, 2014).

Key:
[1] = tested on: MCF7; experiment: Antiproliferative activity against human ER-negative MCF7 cells after 24 hrs by MTT assay; type: functional, cell-based
[2] = tested on: MDA-MB-231; experiment: Antiproliferative activity against human ER-positive MDA-MB-231 cells after 24 hrs by MTT assay; type: functional, cell-based
[3] = Antiproliferative activity against human prostate, androgen receptor positive DU145 cells after 24 hrs by MTT assay; type: functional, cell-based, DU-145
[4] = tested on: Ishikawa; experiment: Antiproliferative activity against human ER-positive Ishikawa cells after 24 hrs by MTT assay; type: functional, cell-based
[5] = tested on: HeLa; experiment: Antiproliferative activity against human HeLa cells after 24 hrs by MTT assay; type: functional, cell-based
[6] = tested on: MDA-MB-231; experiment: Antiproliferative activity against human ER-positive MDA-MB-231 cells after 72 hrs by MTT assay; type: functional, cell-based; settings: MDA-MB-231, 72 h
[7] = Safety index, ratio of IC50 for human MCF10A cells to EC50 for human ER-positive MDA-MB-231 cells; settings: MCF10A cells versus
[8] = Cytotoxicity against human MCF10A cells after 72 hrs by MTT assay; type: ADME, cell-based; settings: MCF-10A
[9] = tested on: MCF7; experiment: Antiproliferative activity against human ER-negative MCF7 cells after 72 hrs by MTT assay; type: functional, cell-based; settings: MCF7, 72 h
[10] = in vitro; settings: human, MCF10A cells versus
[11] = tested on: SW-620; experiment: Antiproliferative activity against human SW620 cells after 24 hrs by MTT assay; type: functional, cell-based; settings: SW-620, 24 h
Method in brief: (§1)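 MTT viability: cells seeded at 1×10^4 per well in DMEM with 10% FBS, left to adhere overnight, then serum-starved 4 h. Compounds were given at a range of doses, with 0.1% DMSO vehicle as control. EC50 was taken from dose-response curves spanning 100nM-50µM. Data are mean ± SEM from at least three independent experiments.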

[12] = Antiproliferative activity against human DLD1 cells after 24 hrs by MTT assay; type: functional, cell-based; settings: DLD-1, 24 h; method in brief: as §1
[13] = Antiproliferative activity against human HCT116 cells after 24 hrs by MTT assay; type: functional, cell-based; settings: HCT-116, 24 h; method in brief: as §1
[14] = Antiproliferative activity against human COLO205 cells after 24 hrs by MTT assay; type: functional, cell-based; settings: COLO 205, 24 h; method in brief: as §1
[15] = tested on: HEK293; experiment: Antiproliferative activity against HEK293 cells after 24 hrs by MTT assay; type: functional, cell-based; settings: Homo sapiens, HEK293, 24 h; method in brief: as §1
[16] = Safety index, ratio of IC50 for human MCF10A cells to EC50 for human SW620 cells; type: toxicity, cell-based, SW-620; settings: MCF10A cells versus SW620 cells, read-out: Ratio IC50/EC50
Method in brief: (§2)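 Safety index is the IC50 in the normal cells divided by the EC50 in the cancer cells. Both values come from MTT assays: cells in DMEM with 10% FBS, serum-starved 4 h, then exposed to compound across a 100nM-50µM dose range with 0.1% DMSO as vehicle control.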

[17] = Safety index, ratio of IC50 for human MCF10A cells to EC50 for human DLD1 cells; type: toxicity, cell-based, MCF-10A; settings: MCF10A cells versus DLD1 cells, read-out: Ratio IC50/EC50; method in brief: as §2
[18] = Safety index, ratio of IC50 for human MCF10A cells to EC50 for human HCT116 cells; type: toxicity, cell-based, MCF-10A; settings: MCF10A cells versus HCT116 cells, read-out: Ratio IC50/EC50; method in brief: as §2
[19] = Safety index, ratio of IC50 for human MCF10A cells to EC50 for human COLO205 cells; type: toxicity, cell-based, COLO 205; settings: MCF10A cells versus COLO205 cells, read-out: Ratio IC50/EC50; method in brief: as §2

| Compound | EC50 ([1]; Homo sapiens, MCF7, 24 h) | EC50 ([2]; Homo sapiens, MDA-MB-231, 24 h) | EC50 ([3]; Homo sapiens, DU-145, 24 h) | EC50 ([4]; Homo sapiens, Ishikawa, 24 h) | EC50 ([5]; Homo sapiens, HeLa, 24 h) | also measured |
| --- | --- | --- | --- | --- | --- | --- |
| CSc1ccc(/C(=N\OCCN2CCCCCC2)c2cccc3ccccc23)cc1 | > 50 µM | > 50 µM | > 50 µM | > 50 µM | > 50 µM | – |
| CC/C(=C(\c1ccc(O)cc1)c1ccc(OCCN(C)C)cc1)c1ccccc1 [AFIMOXIFENE] | 8.8 µM | 8 µM | 10 µM | 11.5 µM | – | EC50 [6]: 7.8 µM; selectivity ratio [7]: 1.28 |
| COc1ccc(/C(=N\OCCN2CCCC2)c2cccc3ccccc23)cc1 | 25 µM | > 50 µM | > 50 µM | > 50 µM | 20 µM | – |
| O=C(c1ccc(OCCN2CCCCC2)cc1)c1c(-c2ccc(O)cc2)sc2cc(O)ccc12 [RALOXIFENE] | 23 µM | 30 µM | > 50 µM | 20 µM | – | – |
| CSc1ccc(/C(=N\OCCCCN2CCCC2)c2cccc3ccccc23)cc1 | > 50 µM | > 50 µM | > 50 µM | > 50 µM | > 50 µM | – |
| CCCCC(CC)CNCCCO/N=C(\c1ccc(OC)cc1)c1cccc2ccccc12 (configuration not stated) | > 50 µM | > 50 µM | > 50 µM | > 50 µM | > 50 µM | – |
| CCN(CC)CCO/N=C(\c1ccc(SC)cc1)c1cccc2ccccc12 [listing 1 of 4 here] | – | – | – | – | – | EC50 ([1]; mcf7): 18.5 µM; EC50 ([2]; mda-mb-231): 14.8 µM; EC50 ([3]; du-145): 20 µM; EC50 ([4]; ishikawa): 20 µM |
| CSc1ccc(/C(=N\OCCN(C)C)c2cccc3ccccc23)cc1 | 14 µM | 12.8 µM | 15 µM | 9 µM | 14 µM | – |
| CSc1ccc(/C(=N\OC(C)CN(C)C)c2cccc3ccccc23)cc1 (configuration not stated) | > 50 µM | > 50 µM | > 50 µM | > 50 µM | > 50 µM | – |
| COc1ccc(/C(=N\OCCN2CCCCCC2)c2cccc3ccccc23)cc1 | 25 µM | 30 µM | 35 µM | > 50 µM | 20.5 µM | – |
| CCN(CC)CCO/N=C(\c1ccc(OC)cc1)c1cccc2ccccc12 | 20 µM | > 50 µM | > 50 µM | > 50 µM | > 50 µM | – |
| CSc1ccc(/C(=N\O)c2cccc3ccccc23)cc1 | 18 µM | 20 µM | > 50 µM | > 50 µM | 18 µM | – |
| CCCCN(C)CCCO/N=C(\c1ccc(SC)cc1)c1cccc2ccccc12 | > 50 µM | > 50 µM | > 50 µM | > 50 µM | 8 µM | – |
| CCN(CC)CCO/N=C(\c1ccc(SC)cc1)c1cccc2ccccc12 [listing 2 of 4 here] | – | – | – | – | – | EC50 ([1]; mcf7): 14.8 µM; EC50 ([2]; mda-mb-231): 11.2 µM; EC50 ([3]; du-145): 18.5 µM; EC50 ([4]; ishikawa): 15 µM |
| COc1ccc(/C(=N\OCCN(C)C)c2cccc3ccccc23)cc1 | 15 µM | > 50 µM | > 50 µM | > 50 µM | 23 µM | – |
| CSc1ccc(/C(=N\OCCCCN2CCCCC2)c2cccc3ccccc23)cc1 | 8 µM | 18 µM | 7.5 µM | 18 µM | 18 µM | IC50 [8]: 10 µM; EC50 [9]: 8 µM; EC50 [6]: 18 µM; selectivity ratio [7]: 0.5; selectivity ratio [10]: 1.2 |
| COc1ccc(/C(=N\OCCN(C(C)C)C(C)C)c2cccc3ccccc23)cc1 | 23 µM | > 50 µM | > 50 µM | > 50 µM | > 50 µM | – |
| COc1ccc(/C(=N\OC(C)CN(C)C)c2cccc3ccccc23)cc1 (configuration not stated) | > 50 µM | > 50 µM | > 50 µM | > 50 µM | > 50 µM | – |

| Compound | EC50 ([1]; Homo sapiens, MCF7, 24 h) | EC50 ([2]; Homo sapiens, MDA-MB-231, 24 h) | EC50 ([3]; Homo sapiens, DU-145, 24 h) | EC50 ([4]; Homo sapiens, Ishikawa, 24 h) | EC50 ([5]; Homo sapiens, HeLa, 24 h) | also measured |
| --- | --- | --- | --- | --- | --- | --- |
| CSc1ccc(/C(=N\OCCCN(C)C)c2cccc3ccccc23)cc1 | 8 µM | 7.2 µM | 9.5 µM | 7 µM | 8 µM | IC50 [8]: 30 µM; EC50 [9]: 1 µM; EC50 [6]: 5.6 µM; selectivity ratio [7]: 5.3; selectivity ratio [10]: 30 |
| COc1ccc(/C(=N\OCCCN(C)C)c2cccc3ccccc23)cc1 | 20.5 µM | > 50 µM | > 50 µM | > 50 µM | > 50 µM | – |
| COc1ccc(/C(=N\OCCN2CCOCC2)c2cccc3ccccc23)cc1 | 20 µM | 25 µM | > 50 µM | > 50 µM | > 50 µM | – |
| CSc1ccc(/C(=N\OCCN(C(C)C)C(C)C)c2cccc3ccccc23)cc1 | > 50 µM | > 50 µM | > 50 µM | > 50 µM | > 50 µM | – |
| CCN(CCCCO/N=C(\c1ccc(SC)cc1)c1cccc2ccccc12)Cc1ccccc1 | > 50 µM | > 50 µM | > 50 µM | > 50 µM | 10 µM | – |
| CCOC(=O)CO/N=C(\c1ccc(SC)cc1)c1cccc2ccccc12 | 30 µM | 35 µM | > 50 µM | > 50 µM | 18 µM | – |
| CSc1ccc(/C(=N\OCCN2CCCC2)c2cccc3ccccc23)cc1 | 6.6 µM | 5.01 µM | 9.5 µM | 6 µM | 6.6 µM | IC50 [8]: 5.5 µM; EC50 [9]: 5 µM; EC50 [6]: 3.8 µM; selectivity ratio [7]: 1.4; selectivity ratio [10]: 1.1 |
| COc1ccc(/C(=N\OCCN2CCCCC2)c2cccc3ccccc23)cc1 | 18 µM | > 50 µM | > 50 µM | > 50 µM | 15 µM | – |
| CSc1ccc(/C(=N\OCCCCNCCc2ccccc2)c2cccc3ccccc23)cc1 | 18 µM | 20 µM | > 50 µM | > 50 µM | > 50 µM | – |
| CSc1ccc(/C(=N\OCCN2CCCCC2)c2cccc3ccccc23)cc1 | 13.5 µM | 8.8 µM | 10 µM | 10 µM | 13.5 µM | – |
| CSc1ccc(/C(=N\OCCN2CCOCC2)c2cccc3ccccc23)cc1 | > 50 µM | > 50 µM | > 50 µM | > 50 µM | > 50 µM | – |
| CCN(CC)CCO/N=C(\c1ccc(SC)cc1)c1cccc2ccccc12 [listing 3 of 4 here] | – | – | – | – | – | EC50 ([1]; mcf7): > 50 µM; EC50 ([2]; mda-mb-231): > 50 µM; EC50 ([3]; du-145): > 50 µM; EC50 ([4]; ishikawa): > 50 µM; EC50 ([5]; hela): > 50 µM |
| CSc1ccc(/C(=N\OCCCN2CCC(C)CC2)c2cccc3ccccc23)cc1 | 6.5 µM | 20 µM | 10 µM | > 50 µM | > 50 µM | – |
| CCN(CC)C(=O)CO/N=C(\c1ccc(SC)cc1)c1cccc2ccccc12 | 28 µM | 30 µM | > 50 µM | > 50 µM | 25 µM | – |
| CSc1ccc(/C(=N\OCCCN2CCOCC2)c2cccc3ccccc23)cc1 | > 50 µM | > 50 µM | > 50 µM | > 50 µM | > 50 µM | – |
| O=c1[nH]cc(F)c(=O)[nH]1 [FLUOROURACIL] | – | – | – | – | – | EC50 [11]: > 50 µM; EC50 [12]: 16.3 µM; EC50 [13]: > 50 µM; EC50 [14]: 38.1 µM; IC50 [15]: 48.7 µM; selectivity ratio [16]: 0.97; selectivity ratio [17]: 2.98; selectivity ratio [18]: 0.97; selectivity ratio [19]: 1.2 |
| CSc1ccc(/C(=N\OCCCN2CCCCC2)c2cccc3ccccc23)cc1 | 5 µM | 20 µM | 15 µM | 12 µM | 6.5 µM | IC50 [8]: 10 µM; EC50 [9]: 5 µM; EC50 [6]: 20 µM; selectivity ratio [7]: 0.5; selectivity ratio [10]: 2 |
| CCN(CC)CCO/N=C(\c1ccc(SC)cc1)c1cccc2ccccc12 [listing 4 of 4 here] | – | – | – | – | – | EC50 ([1]; mcf7): 13.5 µM; EC50 ([2]; mda-mb-231): 8.8 µM; EC50 ([3]; du-145): 25 µM; EC50 ([4]; ishikawa): 25 µM; EC50 ([5]; hela): 20 µM |
